Assay results taken from ChEMBL document CHEMBL5058577, “EUbOPEN Chemogenomics Library 2 (Multiplex)” (2022).

System: Fibroblast
Assay: Multiplex assay against human fibroblast
Format: toxicity, cell-based
Method in brief: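 Hoechst33342, BioTracker Green Microtubule Cytoskeleton Dye, MitoTracker Red and Annexin V Alexa Fluor 680 were added to live cells at seeding, and imaging on a CQ1 microscope at 37°C and 5% CO2 followed compound addition. Gating by CellPathfinder machine learning separated cells into Hoechst high-intensity objects or normal cells, then normal cells into healthy, pyknosed or fragmented nuclei, then pyknosed cells into mitotic or apoptotic. Per cents of healthy-nucleus cells are reported for the tubulin, mitochondrial-mass and membrane-permeability phenotypes.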

[1] = 12 h, 1 µM, compound concentration 1 uM, replicate 1
[2] = 12 h, 1 µM, compound concentration 1 uM, replicate 2
[3] = 12 h, 10 µM, compound concentration 10 uM, replicate 1
[4] = 12 h, 10 µM, compound concentration 10 uM, replicate 2
[5] = 24 h, 1 µM, compound concentration 1 uM, replicate 1
[6] = 24 h, 1 µM, compound concentration 1 uM, replicate 2
[7] = 24 h, 10 µM, compound concentration 10 uM, replicate 1
[8] = 24 h, 10 µM, compound concentration 10 uM, replicate 2
[9] = 48 h, 1 µM, compound concentration 1 uM, replicate 1
[10] = 48 h, 1 µM, compound concentration 1 uM, replicate 2
[11] = 48 h, 10 µM, compound concentration 10 uM, replicate 1
[12] = 48 h, 10 µM, compound concentration 10 uM, replicate 2

O=c1ccc2ccc(OCCCCN3CCN(c4cccc5sccc45)CC3)cc2[nH]1 [BREXPIPRAZOLE] was tested, and the “Population Apoptotic (%)” value [1] was 56%, the “Population Fragmented Nuclei (%)” value [1] was 17% and the “Population Healthy Nuclei (%)” value [1] was 62%. For the same compound, the “Population Hoechst High Intensity Objects (%)” value [1] was 2%, the “Population Membrane Permeable-Phenotype (%)” value [1] was 0% and the “Population Mitochondria Different-Phenotype (%)” value [1] was 5%. For the same compound, the “Population Mitotic Cells (%)” value [1] was 44%, the “Population Normal (%)” value [1] was 97% and the “Population Pyknosed Nuclei (%)” value [1] was 20%. The “Population Tubulin-Different-Phenotype (%)” value [1] was 41%, the “Total Cell Count” value [1] was 126 and the “Population Apoptotic (%)” value [2] was 48%. The “Population Fragmented Nuclei (%)” value [2] was 33%, the “Population Healthy Nuclei (%)” value [2] was 44% and the “Population Hoechst High Intensity Objects (%)” value [2] was 5%. The “Population Membrane Permeable-Phenotype (%)” value [2] was 2%, the “Population Mitochondria Different-Phenotype (%)” value [2] was 15% and the “Population Mitotic Cells (%)” value [2] was 51%. For the same compound, the “Population Normal (%)” value [2] was 94%, the “Population Pyknosed Nuclei (%)” value [2] was 21% and the “Population Tubulin-Different-Phenotype (%)” value [2] was 73%. The “Total Cell Count” value [2] was 169, the “Population Apoptotic (%)” value [3] was 68% and the “Population Fragmented Nuclei (%)” value [3] was 16%. For the same compound, the “Population Healthy Nuclei (%)” value [3] was 64%, the “Population Hoechst High Intensity Objects (%)” value [3] was 1% and the “Population Membrane Permeable-Phenotype (%)” value [3] was 0%. For the same compound, the “Population Mitochondria Different-Phenotype (%)” value [3] was 39%, the “Population Mitotic Cells (%)” value [3] was 31% and the “Population Normal (%)” value [3] was 98%. For the same compound, the “Population Pyknosed Nuclei (%)” value [3] was 19%, the “Population Tubulin-Different-Phenotype (%)” value [3] was 83% and the “Total Cell Count” value [3] was 203. For the same compound, the “Population Apoptotic (%)” value [4] was 45%, the “Population Fragmented Nuclei (%)” value [4] was 30% and the “Population Healthy Nuclei (%)” value [4] was 49%. The “Population Hoechst High Intensity Objects (%)” value [4] was 11%, the “Population Membrane Permeable-Phenotype (%)” value [4] was 2% and the “Population Mitochondria Different-Phenotype (%)” value [4] was 25%. For the same compound, the “Population Mitotic Cells (%)” value [4] was 54%, the “Population Normal (%)” value [4] was 88% and the “Population Pyknosed Nuclei (%)” value [4] was 20%. The “Population Tubulin-Different-Phenotype (%)” value [4] was 81%, the “Total Cell Count” value [4] was 243 and the “Population Apoptotic (%)” value [5] was 56%. The “Population Fragmented Nuclei (%)” value [5] was 17%, the “Population Healthy Nuclei (%)” value [5] was 69% and the “Population Hoechst High Intensity Objects (%)” value [5] was 1%. For the same compound, the “Population Membrane Permeable-Phenotype (%)” value [5] was 0%, the “Population Mitochondria Different-Phenotype (%)” value [5] was 8% and the “Population Mitotic Cells (%)” value [5] was 43%. For the same compound, the “Population Normal (%)” value [5] was 98%, the “Population Pyknosed Nuclei (%)” value [5] was 13% and the “Population Tubulin-Different-Phenotype (%)” value [5] was 43%. For the same compound, the “Total Cell Count” value [5] was 122, the “Population Apoptotic (%)” value [6] was 33% and the “Population Fragmented Nuclei (%)” value [6] was 32%. The “Population Healthy Nuclei (%)” value [6] was 52%, the “Population Hoechst High Intensity Objects (%)” value [6] was 3% and the “Population Membrane Permeable-Phenotype (%)” value [6] was 2%. For the same compound, the “Population Mitochondria Different-Phenotype (%)” value [6] was 14%, the “Population Mitotic Cells (%)” value [6] was 66% and the “Population Normal (%)” value [6] was 96%. The “Population Pyknosed Nuclei (%)” value [6] was 14%, the “Population Tubulin-Different-Phenotype (%)” value [6] was 76% and the “Total Cell Count” value [6] was 173. For the same compound, the “Population Apoptotic (%)” value [7] was 58%, the “Population Fragmented Nuclei (%)” value [7] was 13% and the “Population Healthy Nuclei (%)” value [7] was 54%. For the same compound, the “Population Hoechst High Intensity Objects (%)” value [7] was 13%, the “Population Membrane Permeable-Phenotype (%)” value [7] was 0% and the “Population Mitochondria Different-Phenotype (%)” value [7] was 63%. The “Population Mitotic Cells (%)” value [7] was 41%, the “Population Normal (%)” value [7] was 86% and the “Population Pyknosed Nuclei (%)” value [7] was 31%. The “Population Tubulin-Different-Phenotype (%)” value [7] was 85%, the “Total Cell Count” value [7] was 218 and the “Population Apoptotic (%)” value [8] was 65%. The “Population Fragmented Nuclei (%)” value [8] was 30%, the “Population Healthy Nuclei (%)” value [8] was 40% and the “Population Hoechst High Intensity Objects (%)” value [8] was 19%. For the same compound, the “Population Mitochondria Different-Phenotype (%)” value [8] was 34%, the “Population Mitotic Cells (%)” value [8] was 34% and the “Population Normal (%)” value [8] was 80%. The “Population Pyknosed Nuclei (%)” value [8] was 28%, the “Population Tubulin-Different-Phenotype (%)” value [8] was 71% and the “Total Cell Count” value [8] was 239. The “Population Apoptotic (%)” value [9] was 62%, the “Population Fragmented Nuclei (%)” value [9] was 24% and the “Population Healthy Nuclei (%)” value [9] was 62%. For the same compound, the “Population Hoechst High Intensity Objects (%)” value [9] was 4%, the “Population Membrane Permeable-Phenotype (%)” value [9] was 0% and the “Population Mitochondria Different-Phenotype (%)” value [9] was 10%. The “Population Mitotic Cells (%)” value [9] was 37%, the “Population Normal (%)” value [9] was 95% and the “Population Pyknosed Nuclei (%)” value [9] was 12%. For the same compound, the “Population Tubulin-Different-Phenotype (%)” value [9] was 52%, the “Total Cell Count” value [9] was 133 and the “Population Apoptotic (%)” value [10] was 60%. For the same compound, the “Population Fragmented Nuclei (%)” value [10] was 42%, the “Population Healthy Nuclei (%)” value [10] was 51% and the “Population Membrane Permeable-Phenotype (%)” value [10] was 1%. The “Population Mitochondria Different-Phenotype (%)” value [10] was 9%, the “Population Mitotic Cells (%)” value [10] was 40% and the “Population Pyknosed Nuclei (%)” value [10] was 5%. For the same compound, the “Population Tubulin-Different-Phenotype (%)” value [10] was 67%, the “Total Cell Count” value [10] was 175 and the “Population Apoptotic (%)” value [11] was 62%. For the same compound, the “Population Fragmented Nuclei (%)” value [11] was 18%, the “Population Healthy Nuclei (%)” value [11] was 50% and the “Population Hoechst High Intensity Objects (%)” value [11] was 34%. For the same compound, the “Population Membrane Permeable-Phenotype (%)” value [11] was 0%, the “Population Mitochondria Different-Phenotype (%)” value [11] was 60% and the “Population Mitotic Cells (%)” value [11] was 37%. For the same compound, the “Population Normal (%)” value [11] was 65%, the “Population Pyknosed Nuclei (%)” value [11] was 31% and the “Population Tubulin-Different-Phenotype (%)” value [11] was 88%. The “Total Cell Count” value [11] was 208, the “Population Apoptotic (%)” value [12] was 44% and the “Population Fragmented Nuclei (%)” value [12] was 30%. The “Population Healthy Nuclei (%)” value [12] was 43%, the “Population Mitochondria Different-Phenotype (%)” value [12] was 20% and the “Population Mitotic Cells (%)” value [12] was 55%. The “Population Pyknosed Nuclei (%)” value [12] was 26%, the “Population Tubulin-Different-Phenotype (%)” value [12] was 55% and the “Total Cell Count” value [12] was 317.
